The record followed here is ChEMBL document CHEMBL5532690, “Antitubercular activity of 2-mercaptobenzothiazole derivatives targeting Mycobacterium tuberculosis type II NADH dehydrogenase” (RSC Med Chem, 2024).

The subject of series [1] is Mycobacterium tuberculosis. The experiment in a line: Antitubercular activity against Mycobacterium tuberculosis H37Ra measured after 10 days by liquid broth microdilution assay. Format: functional. Conditions: 240 h, time 10 day. The gist of the method:
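Broth microdilution in 7H9 with 0.2% glycerol, 0.05% Tween 80 and 10% ADS. Mid-log cultures (OD600 0.4–0.6) were diluted to OD600 0.005 (1.0 × 10^6 CFU ml−1) and added to two-fold serial compound dilutions. Plates were incubated at 37 °C for 10 days and read visually. MIC was the lowest concentration with no turbidity.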
(Dilution methods test growth across graded concentrations, often in twofold steps.)

Series [2] has as its system Mycobacterium tuberculosis. The experiment in a line: Antitubercular activity against Mycobacterium tuberculosis H37Rv mc2 6230 measured after 10 days by liquid broth microdilution assay. Format: functional. Conditions: H37Rv mc2 6230, 240 h, time 10 day. The gist of the method:
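Broth microdilution in 7H9 with glycerol, ADS and 0.05% tyloxapol, supplemented with L-methionine, L-leucine (50 mg L−1 each), L-arginine (200 mg L−1) and D-pantothenate (24 mg L−1). Inoculum was diluted to OD600 0.005 (1.0 × 10^6 CFU ml−1) and added to two-fold serial dilutions. After 10 days at 37 °C, MIC was the lowest concentration without visible turbidity.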

Series [3] relates to Mycobacterium tuberculosis. The experiment in a line: Antitubercular activity against Mycobacterium tuberculosis H37Ra assessed as inhibition of intracellular ATP synthesis incubated for 24 hrs by BacTiter-Glo microbial cell viability assay. Format: functional, organism-based. The gist of the method: (§1)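 Mid-log cultures were adjusted to OD600 0.05 and exposed to compounds at 37 °C for 24 h. BacTiter-Glo reagent was then added for 12 min and luminescence was read. H37Ra and BCG were grown in 7H9 with glycerol, Tween 80 and ADS. mc2 6230 was grown with tyloxapol plus methionine, leucine, arginine and pantothenate. Values are the mean of triplicates.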

Series [4] concerns Mycobacterium tuberculosis. The experiment in a line: Antitubercular activity against Mycobacterium tuberculosis H37Rv mc2 6230 assessed as inhibition of intracellular ATP synthesis incubated for 24 hrs by BacTiter-Glo microbial cell viability assay. Format: functional, organism-based. Conditions: H37Rv mc2 6230, 24 h. The gist of the method: as §1
Series [5] in a line: Cytotoxicity against human HepG2 cells assessed as reduction in cell viability by MTT assay. Format: toxicity, cell-based. The procedure, abridged:
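HepG2 cells in DMEM with 10% FBS, streptomycin, penicillin, 10 mM HEPES and 2 mM L-glutamine were seeded at 1 × 10^4 cells/well and incubated for 24 h (37 °C, 5% CO2). […] two-fold dilutions spanning 1000–0.48 μg ml−1 were applied. MTT (2.5 mg ml−1 in PBS) was added; formazan was dissolved in DMSO and read at 570 nm. CC50 = 50% viability loss. Triplicates.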

Series [6] is described as follows: Selectivity index, ratio of CC50 for cytotoxicity against human HepG2 cells to MIC90 for antitubercular activity against Mycobacterium tuberculosis. Format: toxicity, cell-based. Conditions: read-out: Selectivity Index. The gist of the method:
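Selectivity index calculated as HepG2 MTT CC50 divided by MIC90.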

The test system of series [7] is Mycobacterium tuberculosis. The experiment in a line: Bactericidal activity against Mycobacterium tuberculosis H37Rv mc2 6230 assessed as reduction in bacterial load at 4 times MIC measured after 5 days. Format: functional, organism-based. Particulars: time 5.0 day.
Series [8] relates to Mycobacterium tuberculosis. The experiment in a line: Bactericidal activity against Mycobacterium tuberculosis H37Rv mc2 6230 assessed as reduction in bacterial load measured after 5 days. Format: functional, organism-based. Particulars: time 5.0 day. The gist of the method:
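Mid-log bacilli in supplemented 7H9 were adjusted to OD600 0.005 and exposed to a range of concentrations for 5 days at 37 °C. Cultures were 10-fold serially diluted and spotted on 7H10 agar, which was incubated for 3–4 weeks for CFU counts. MBC90 was a 90% fall from the initial inoculum. Triplicates; Student's t-test.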

A word on the MIC90: it is the lowest concentration that inhibits either 90% of growth or 90% of the strains tested, depending on the study. A word on the IC50: it is the concentration at which inhibition is half-maximal. One may read the CC50 as the concentration that lowers cell viability or growth by half.

In brackets after ≈: the same amount, converted by molar mass. Activity calls are given as the source filed them. The rule behind the calls is not given here.

Take `Cc1ccc2nc(SCC(=O)NC3CCCCC3)sc2c1`: the MIC90 in series [1] and in series [2] was 32 µg/mL (≈ 99.8 µM) each time. Further, the IC50 in series [3] is 14.1 µg/mL (≈ 43.9 µM); in series [4], 34.9 µg/mL (≈ 109 µM).
`CC(C)/N=c1\cc2n(-c3ccc(Cl)cc3)c3ccccc3nc-2cc1Nc1ccc(Cl)cc1` [CLOFAZIMINE]: the MIC90 in series [1] and in series [2] was 0.25 µg/mL (≈ 0.528 µM) each time. The CC50 in series [5] stood at 49 µg/mL (≈ 104 µM). Moreover, the selectivity ratio in series [6] turned out to be 223.
For `CC/C(=C(\c1ccccc1)c1ccc(OCCN(C)C)cc1)c1ccccc1` [TAMOXIFEN], in series [5], the half-maximal cytotoxic concentration (CC50) came to 6.15 µg/mL (≈ 16.6 µM).
For the molecule `O=C(CSc1nc2ccccc2c(=O)[nH]1)NC1CCCCC1`, the MIC90 in series [1] and in series [2] was 0.5 µg/mL (≈ 1.58 µM) in each case. Besides, the IC50 in series [3] was found to be 8.55 µg/mL (≈ 26.9 µM); in series [4], 2.23 µg/mL (≈ 7.01 µM). In addition, the half-maximal cytotoxic concentration (CC50) in series [5] was 48.8 µg/mL (≈ 154 µM). In addition, the selectivity ratio in series [6] was 391.
With `O=C(CSc1nc2c(Br)cc(OC(F)(F)F)cc2s1)NC1CCCCC1`, the MIC90 in series [1] and in series [2] was 128 µg/mL (≈ 273 µM) throughout. Besides, the IC50 in series [3] amounted to 36.6 µg/mL (≈ 77.9 µM); in series [4], 35.8 µg/mL (≈ 76.3 µM).
For the molecule `O=C(CSc1nc2ccc([N+](=O)[O-])cc2s1)NC1CCCCC1`, the MIC90 in series [1] and in series [2] was 16 µg/mL (≈ 45.5 µM) in each case. Besides, the results for the 50% inhibitory concentration (IC50) in series [3] and in series [4] were 36.3 µg/mL (≈ 103 µM) and 24.4 µg/mL (≈ 69.6 µM), respectively.
Regarding `O=C(CSc1nc2ccc(F)cc2s1)NC1CCCCC1`, the figures for the MIC90 in series [1] and in series [2] were 16 µg/mL (≈ 49.3 µM) and 4 µg/mL (≈ 12.3 µM), respectively. For the same molecule, the concentration for half-maximal inhibition (IC50) stood at 36.5 µg/mL (≈ 113 µM) in series [3] and 56.9 µg/mL (≈ 175 µM) in series [4].
With `NNC(=O)c1ccncc1` [ISONIAZID], the MIC90 in series [1] came out at 0.015 µg/mL (≈ 0.109 µM); in series [2] it was 0.06 µg/mL (≈ 0.438 µM).
For `O=C(CSc1nc2c(ccc3ccccc32)s1)NC1CCCCC1`, the MIC90 in series [1] and in series [2] was 128 µg/mL (≈ 359 µM) each time. The IC50 in series [3] was found to be 36.6 µg/mL (≈ 103 µM); in series [4], 33 µg/mL (≈ 92.5 µM).
For `C=C(C)[C@H]1Cc2c(ccc3c2O[C@@H]2COc4cc(OC)c(OC)cc4[C@@H]2C3=O)O1` [ROTENONE], the MIC90 in series [1] and in series [2] was more than 64 µg/mL in each case.
Take `O=C(CSc1nc2c(Br)cc(F)cc2s1)NC1CCCCC1`: the MIC90 in series [1] and in series [2] was 8 µg/mL (≈ 19.8 µM) in each case. Further, the concentration for half-maximal inhibition (IC50) in series [3] was 18.7 µg/mL (≈ 46.3 µM); in series [4], 14.7 µg/mL (≈ 36.4 µM). Also, in series [5], the CC50 amounted to 89.4 µg/mL (≈ 222 µM). Also, in series [7], the outcome was Active. The selectivity ratio in series [6] was determined as 5.58. Besides, the Activity result in series [8] was “Dose-Dependent Effect”.
`O=C(CSc1nc2ccc(C(F)(F)F)cc2s1)NC1CCCCC1`: the figures for the MIC90 in series [1] and in series [2] were 32 µg/mL (≈ 85.5 µM) and 64 µg/mL (≈ 171 µM), respectively. In addition, the figures for the IC50 in series [3] and in series [4] were 30.9 µg/mL (≈ 82.5 µM) and 51 µg/mL (≈ 136 µM), respectively.
For `Cc1cc(C)c2nc(SCC(=O)NC3CCCCC3)sc2c1`, the MIC90 in series [1] and in series [2] was 8 µg/mL (≈ 23.9 µM) throughout. The IC50 in series [3] and in series [4] was 16.3 µg/mL (≈ 48.7 µM) each time. The CC50 in series [5] worked out at 247 µg/mL (≈ 739 µM). For the same molecule, in series [7], the outcome was Active. Moreover, the selectivity ratio in series [6] stood at 15.4. The Activity result in series [8] was “Dose-Dependent Effect”.
`CC(C)c1ccc2nc(SCC(=O)NC3CCCCC3)sc2c1`: the MIC90 in series [1] and in series [2] was 4 µg/mL (≈ 11.5 µM) each time. The IC50 in series [3] and in series [4] was 9.35 µg/mL (≈ 26.8 µM) in each case. For the same molecule, the CC50 in series [5] was found to be 423 µg/mL (≈ 1210 µM). In addition, in series [7], the result was Active. Moreover, the selectivity ratio in series [6] was found to be 26.5. For the same molecule, in series [8], the Activity result was “Dose-Dependent Effect”.
On to `O=C(CSc1nc2ccccc2s1)NC1CCCCC1`, for which the MIC90 in series [1] and in series [2] was 64 µg/mL (≈ 209 µM) throughout. Besides, the half-maximal inhibitory concentration (IC50) in series [3] is 26.6 µg/mL (≈ 86.9 µM); in series [4], 40.6 µg/mL (≈ 133 µM).
Regarding `O=C(CSc1nc2ccc(Cl)cc2s1)NC1CCCCC1`, the MIC90 in series [1] was 32 µg/mL (≈ 93.9 µM); in series [2] it was 16 µg/mL (≈ 46.9 µM). Further, the values for the 50% inhibitory concentration (IC50) in series [3] and in series [4] were 48.6 µg/mL (≈ 143 µM) and 38.2 µg/mL (≈ 112 µM), respectively.
Regarding `CO[C@H]1/C=C/O[C@@]2(C)Oc3c(C)c(O)c4c(O)c(c(/C=N/N5CCN(C)CC5)c(O)c4c3C2=O)NC(=O)/C(C)=C\C=C\[C@H](C)[C@H](O)[C@@H](C)[C@@H](O)[C@@H](C)[C@H](OC(C)=O)[C@@H]1C` [RIFAMPIN], the MIC90 in series [1] turned out to be 0.015 µg/mL (≈ 0.0182 µM); in series [2] it was 0.03 µg/mL (≈ 0.0365 µM).
For `O=C(CSc1nc2ccc(OC(F)(F)F)cc2s1)NC1CCCCC1`, the results for the MIC90 in series [1] and in series [2] were 64 µg/mL (≈ 164 µM) and 32 µg/mL (≈ 82 µM), respectively. Besides, the half-inhibitory concentration (IC50) in series [3] was found to be 23.4 µg/mL (≈ 59.9 µM); in series [4] it was 66.2 µg/mL (≈ 170 µM).
For `O=C(CSc1nc2c(Br)cc(C(F)(F)F)cc2s1)NC1CCCCC1` the same measures were 64 µg/mL (≈ 141 µM), 64 µg/mL (≈ 141 µM), 25.7 µg/mL (≈ 56.7 µM) and 56 µg/mL (≈ 124 µM).
Turning to `O=C(CSc1nc2ccc(Br)cc2s1)NC1CCCCC1`, the figures for the MIC90 in series [1] and in series [2] were 64 µg/mL (≈ 166 µM) and 32 µg/mL (≈ 83 µM), respectively. Moreover, the figures for the IC50 in series [3] and in series [4] were 34.4 µg/mL (≈ 89.2 µM) and 49.8 µg/mL (≈ 129 µM), respectively.
